According to BindingDB's records for doi:10.1021/acs.jnatprod.7b00271 (University of Eastern Piedmont, 2017):

Assays:
[1] = target: Signal transducer and activator of transcription 3 (Homo sapiens, UniProt P40763); assay: Inhibition of IFN-gamma stimulated STAT3 (unknown origin) expressed in human HeLa cells after 6 hrs by luciferase reporter gene assay
Summary of the method: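 HeLa-STAT3-Luc cells stimulated with γIFN (20 IU/mL) with or without compounds for 6 h. PBS-washed cells lysed 15 min at room temperature and luciferase RLU measured. Values expressed as percent inhibition of IFN-γ-induced activity (taken as 100%). Mean of at least five independent experiments.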

[2] = target: T1, Nuclear factor erythroid 2-related factor 2 (Homo sapiens, UniProt Q16236); assay: Activation of Nrf2 (unknown origin) expressed in human HaCaT-ARE-luc cells after 6 hrs by luciferase reporter gene assay
T1 sequence (Q16236 whole entry): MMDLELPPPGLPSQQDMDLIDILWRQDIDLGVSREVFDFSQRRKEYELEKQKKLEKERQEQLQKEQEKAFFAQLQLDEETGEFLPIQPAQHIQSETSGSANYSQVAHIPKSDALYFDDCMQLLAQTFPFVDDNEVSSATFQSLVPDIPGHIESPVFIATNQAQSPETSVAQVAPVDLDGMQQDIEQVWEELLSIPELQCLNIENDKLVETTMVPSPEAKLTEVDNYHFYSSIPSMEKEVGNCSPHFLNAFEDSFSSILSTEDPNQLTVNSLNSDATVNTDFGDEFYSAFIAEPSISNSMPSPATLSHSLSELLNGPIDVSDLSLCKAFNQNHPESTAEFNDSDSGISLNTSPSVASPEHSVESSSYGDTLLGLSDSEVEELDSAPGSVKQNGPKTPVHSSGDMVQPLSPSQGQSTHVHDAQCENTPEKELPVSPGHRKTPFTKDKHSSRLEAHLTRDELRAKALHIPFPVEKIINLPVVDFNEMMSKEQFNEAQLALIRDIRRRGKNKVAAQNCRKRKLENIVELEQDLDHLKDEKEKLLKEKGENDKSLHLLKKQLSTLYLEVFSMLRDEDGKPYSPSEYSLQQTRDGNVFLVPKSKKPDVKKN
Summary of the method: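 HaCaT-ARE-Luc keratinocytes in DMEM with 10% FBS, 37 °C, 5% CO2, exposed to compounds for 6 h. Cells then washed with PBS and lysed (Tris-phosphate pH 7.8, MgCl2, DTT, Triton X-100, glycerol, 15 min RT). Luciferase RLU read on the supernatant and EC50 derived. Mean of at least five independent experiments.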

Sequence of Signal transducer and activator of transcription 3 (P40763 whole entry): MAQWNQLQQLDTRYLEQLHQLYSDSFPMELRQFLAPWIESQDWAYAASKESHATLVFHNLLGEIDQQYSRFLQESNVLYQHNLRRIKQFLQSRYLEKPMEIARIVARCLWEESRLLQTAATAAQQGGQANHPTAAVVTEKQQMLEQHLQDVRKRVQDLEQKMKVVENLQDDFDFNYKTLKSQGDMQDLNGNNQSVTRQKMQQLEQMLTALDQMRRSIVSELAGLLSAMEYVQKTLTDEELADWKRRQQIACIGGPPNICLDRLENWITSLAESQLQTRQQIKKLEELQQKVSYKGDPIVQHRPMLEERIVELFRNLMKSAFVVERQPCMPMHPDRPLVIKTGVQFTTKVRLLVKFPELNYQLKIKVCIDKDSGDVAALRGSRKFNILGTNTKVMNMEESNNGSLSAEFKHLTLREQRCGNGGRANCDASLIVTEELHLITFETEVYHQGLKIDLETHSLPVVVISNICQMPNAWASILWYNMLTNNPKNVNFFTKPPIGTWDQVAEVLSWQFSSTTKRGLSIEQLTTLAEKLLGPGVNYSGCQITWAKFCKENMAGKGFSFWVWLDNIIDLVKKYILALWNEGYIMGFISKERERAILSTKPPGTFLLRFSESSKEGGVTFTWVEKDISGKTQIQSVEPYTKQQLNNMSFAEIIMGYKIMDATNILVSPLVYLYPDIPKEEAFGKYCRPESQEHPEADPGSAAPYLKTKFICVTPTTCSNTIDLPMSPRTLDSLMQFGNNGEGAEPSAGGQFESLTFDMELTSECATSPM

IC50 [1]	EC50 [2]	Structure (SMILES)
> 25 µM	> 25 µM	COC(=O)[C@]12CCC(C)(C)C[C@H]1C1=CC[C@@H]3[C@@]4(C)C=C(C#Cc5ccccc5)C(=O)C(C)(C)[C@@H]4CC[C@@]3(C)[C@]1(C)CC2
> 25 µM	> 25 µM	COC(=O)[C@]12CCC(C)(C)C[C@H]1C1=CC[C@@H]3[C@@]4(C)C=C(c5ccc(OC)cc5)C(=O)C(C)(C)[C@@H]4CC[C@@]3(C)[C@]1(C)CC2
> 25 µM	> 25 µM	COC(=O)[C@]12CCC(C)(C)C[C@H]1C1=CC[C@@H]3[C@@]4(C)C=C(OC(C)=O)C(=O)C(C)(C)[C@@H]4CC[C@@]3(C)[C@]1(C)CC2
> 25 µM	> 25 µM	COC(=O)[C@]12CCC(C)(C)C[C@H]1C1=CC[C@@H]3[C@@]4(C)Cc5cnoc5C(C)(C)[C@@H]4CC[C@@]3(C)[C@]1(C)CC2
25.7 µM	2.45 µM	COC(=O)[C@]12CCC(C)(C)C[C@H]1C1=CC[C@@H]3[C@@]4(C)C=C(C(=O)O)C(=O)C(C)(C)[C@@H]4CC[C@@]3(C)[C@]1(C)CC2
> 25 µM	> 25 µM	CCOC(=O)/C=C/C1=C[C@]2(C)[C@H]3CC=C4[C@@H]5CC(C)(C)CC[C@]5(C(=O)OC)CC[C@@]4(C)[C@]3(C)CC[C@H]2C(C)(C)C1=O
> 25 µM	> 25 µM	COC(=O)[C@]12CCC(C)(C)C[C@H]1C1=CC[C@@H]3[C@@]4(C)CCC(=O)C(C)(C)[C@@H]4CC[C@@]3(C)[C@]1(C)CC2
> 25 µM	> 25 µM	COC(=O)[C@]12CCC(C)(C)C[C@H]1C1=CC[C@@H]3[C@@]4(C)C=C(c5ccc(C#N)cc5)C(=O)C(C)(C)[C@@H]4CC[C@@]3(C)[C@]1(C)CC2
> 25 µM	> 25 µM	COC(=O)C1=C[C@]2(C)[C@H]3CC=C4[C@@H]5CC(C)(C)CC[C@]5(C(=O)OC)CC[C@@]4(C)[C@]3(C)CC[C@H]2C(C)(C)C1=O
–	0.06 µM	COC(=O)[C@]12CCC(C)(C)C[C@H]1[C@H]1C(=O)C=C3[C@@]4(C)C=C(C#N)C(=O)C(C)(C)[C@@H]4CC[C@@]3(C)[C@]1(C)CC2 [CDDO-Me, 2]
–	1.1 µM	COC(=O)[C@]12CCC(C)(C)C[C@H]1C1=CC[C@@H]3[C@@]4(C)C=C(C#N)C(=O)C(C)(C)[C@@H]4CC[C@@]3(C)[C@]1(C)CC2
> 50 µM	–	CC1(C)CC[C@]2(C(=O)O)CC[C@]3(C)C(=CC[C@@H]4[C@@]5(C)CC[C@H](O)C(C)(C)[C@@H]5CC[C@]43C)[C@@H]2C1 [Oleanolic acid (OA)(Compound 1)]
> 25 µM	> 25 µM	COC(=O)[C@]12CCC(C)(C)C[C@H]1C1=CC[C@@H]3[C@@]4(C)C=CC(=O)C(C)(C)[C@@H]4CC[C@@]3(C)[C@]1(C)CC2
> 25 µM	11.5 µM	COC(=O)[C@]12CCC(C)(C)C[C@H]1C1=CC[C@@H]3[C@@]4(C)C=C(Br)C(=O)C(C)(C)[C@@H]4CC[C@@]3(C)[C@]1(C)CC2
> 25 µM	> 25 µM	COC(=O)[C@]12CCC(C)(C)C[C@H]1C1=CC[C@@H]3[C@@]4(C)CC(C#N)=C(O)C(C)(C)[C@@H]4CC[C@@]3(C)[C@]1(C)CC2
> 25 µM	> 25 µM	COC(=O)[C@]12CCC(C)(C)C[C@H]1C1=CC[C@@H]3[C@@]4(C)C=C(I)C(=O)C(C)(C)[C@@H]4CC[C@@]3(C)[C@]1(C)CC2
> 25 µM	> 25 µM	COC(=O)[C@]12CCC(C)(C)C[C@H]1C1=CC[C@@H]3[C@@]4(C)C=C(c5ccccc5)C(=O)C(C)(C)[C@@H]4CC[C@@]3(C)[C@]1(C)CC2
> 25 µM	> 25 µM	COC(=O)[C@]12CCC(C)(C)C[C@H]1C1=CC[C@@H]3[C@@]4(C)CC(C=O)=C(O)C(C)(C)[C@@H]4CC[C@@]3(C)[C@]1(C)CC2
